Test results as given in PMC2834874 (Bioorganic & medicinal chemistry letters, 2010).

Tests used:
Format in all cases: cell-based
[1] = target: M3 (Homo sapiens, UniProt P20309); assay: Potentiation of ~EC20 ACh, calcium mobilization in M3 CHO cells
Outline: (§1)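 Potentiation of an ~EC20 ACh response read as intracellular calcium mobilization in CHO cells expressing single receptor subtypes. M2 and M4 lines are co-transfected with chimeric Gqi5 to couple to calcium, while M3 and M5 lines are used directly. Data are means of independent determinations.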

[2] = target: T1, M5 (Homo sapiens, UniProt P08912); assay: Potentiation of ~EC20 ACh, calcium mobilization in M5 CHO cells
T1 sequence (P08912 1-532): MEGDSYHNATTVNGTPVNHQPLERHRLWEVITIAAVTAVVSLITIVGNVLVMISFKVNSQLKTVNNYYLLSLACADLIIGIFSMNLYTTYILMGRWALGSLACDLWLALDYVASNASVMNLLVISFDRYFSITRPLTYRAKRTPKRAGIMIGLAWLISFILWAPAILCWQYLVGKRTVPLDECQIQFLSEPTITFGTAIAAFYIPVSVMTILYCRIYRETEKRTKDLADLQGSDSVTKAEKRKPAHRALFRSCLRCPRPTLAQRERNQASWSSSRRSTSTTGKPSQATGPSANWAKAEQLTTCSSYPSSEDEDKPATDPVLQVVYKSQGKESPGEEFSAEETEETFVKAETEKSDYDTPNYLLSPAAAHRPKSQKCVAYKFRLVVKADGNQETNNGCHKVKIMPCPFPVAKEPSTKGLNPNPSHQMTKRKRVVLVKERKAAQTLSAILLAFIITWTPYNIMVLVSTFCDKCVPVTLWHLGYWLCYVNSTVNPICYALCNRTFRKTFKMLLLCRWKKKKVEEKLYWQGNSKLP
Outline: as §1

[3] = target: T2, M1 (Homo sapiens, UniProt P11229); assay: ACh CRC fold-shift experiments, calcium mobilization in M1 CHO cells
T2 sequence (P11229 1-460): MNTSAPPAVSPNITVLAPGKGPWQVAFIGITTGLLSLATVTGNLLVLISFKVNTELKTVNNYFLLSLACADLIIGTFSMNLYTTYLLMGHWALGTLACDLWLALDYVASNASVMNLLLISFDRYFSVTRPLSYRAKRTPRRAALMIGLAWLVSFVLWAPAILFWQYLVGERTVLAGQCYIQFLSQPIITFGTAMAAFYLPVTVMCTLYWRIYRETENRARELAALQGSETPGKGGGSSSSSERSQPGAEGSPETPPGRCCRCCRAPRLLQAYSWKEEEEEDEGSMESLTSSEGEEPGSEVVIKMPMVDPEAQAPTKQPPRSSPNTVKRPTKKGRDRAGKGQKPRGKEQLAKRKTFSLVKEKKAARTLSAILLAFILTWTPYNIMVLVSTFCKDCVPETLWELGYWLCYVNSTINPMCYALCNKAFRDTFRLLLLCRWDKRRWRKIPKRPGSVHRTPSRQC
Outline: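 ACh concentration-response curve run alone and with the test compound at 10 μM or 30 μM. Intracellular calcium mobilization measured in CHO cells expressing M1. The fold leftward shift of the ACh curve is taken, and intrinsic allosteric agonism is recorded from the response to compound alone. Values are means of at least three independent determinations.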

[4] = target: T2, M1; settings: M1 EC50 ratio
[5] = target: T3, M2 (Homo sapiens, UniProt P08172); assay: Potentiation of ~EC20 ACh, calcium mobilization in M2/Gqi5 CHO cells; settings: up to 30 μM
T3 sequence (P08172 1-466): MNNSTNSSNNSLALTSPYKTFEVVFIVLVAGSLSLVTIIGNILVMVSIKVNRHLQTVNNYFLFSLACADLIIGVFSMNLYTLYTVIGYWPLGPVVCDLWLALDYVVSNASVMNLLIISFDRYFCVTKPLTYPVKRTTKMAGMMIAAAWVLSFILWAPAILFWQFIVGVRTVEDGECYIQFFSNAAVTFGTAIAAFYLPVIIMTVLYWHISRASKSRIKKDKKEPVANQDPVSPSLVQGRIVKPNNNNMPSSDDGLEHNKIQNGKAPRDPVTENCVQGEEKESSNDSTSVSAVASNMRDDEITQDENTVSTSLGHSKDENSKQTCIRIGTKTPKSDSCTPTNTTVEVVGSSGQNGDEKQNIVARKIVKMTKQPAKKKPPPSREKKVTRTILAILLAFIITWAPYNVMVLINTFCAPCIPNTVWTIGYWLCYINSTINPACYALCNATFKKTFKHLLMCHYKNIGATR
Outline: as §1

[6] = target: T4, M4 (Homo sapiens, UniProt P08173); assay: Potentiation of ~EC20 ACh, calcium mobilization in M4/Gqi5 CHO cells; settings: up to 30 μM
T4 sequence (P08173 1-479): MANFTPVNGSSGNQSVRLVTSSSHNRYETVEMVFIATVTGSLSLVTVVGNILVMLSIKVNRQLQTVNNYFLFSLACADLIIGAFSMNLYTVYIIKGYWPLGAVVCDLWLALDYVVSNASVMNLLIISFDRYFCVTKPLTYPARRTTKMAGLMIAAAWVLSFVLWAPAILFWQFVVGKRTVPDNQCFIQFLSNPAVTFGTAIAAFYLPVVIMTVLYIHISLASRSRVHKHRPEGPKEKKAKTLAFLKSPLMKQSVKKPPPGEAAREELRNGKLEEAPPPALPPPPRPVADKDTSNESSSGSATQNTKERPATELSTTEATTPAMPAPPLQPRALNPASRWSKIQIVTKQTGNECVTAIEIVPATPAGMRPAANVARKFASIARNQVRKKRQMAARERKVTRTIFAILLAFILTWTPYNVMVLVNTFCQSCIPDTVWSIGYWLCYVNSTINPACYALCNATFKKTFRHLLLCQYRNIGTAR
Outline: as §1

Chain of M3 (P20309 whole entry): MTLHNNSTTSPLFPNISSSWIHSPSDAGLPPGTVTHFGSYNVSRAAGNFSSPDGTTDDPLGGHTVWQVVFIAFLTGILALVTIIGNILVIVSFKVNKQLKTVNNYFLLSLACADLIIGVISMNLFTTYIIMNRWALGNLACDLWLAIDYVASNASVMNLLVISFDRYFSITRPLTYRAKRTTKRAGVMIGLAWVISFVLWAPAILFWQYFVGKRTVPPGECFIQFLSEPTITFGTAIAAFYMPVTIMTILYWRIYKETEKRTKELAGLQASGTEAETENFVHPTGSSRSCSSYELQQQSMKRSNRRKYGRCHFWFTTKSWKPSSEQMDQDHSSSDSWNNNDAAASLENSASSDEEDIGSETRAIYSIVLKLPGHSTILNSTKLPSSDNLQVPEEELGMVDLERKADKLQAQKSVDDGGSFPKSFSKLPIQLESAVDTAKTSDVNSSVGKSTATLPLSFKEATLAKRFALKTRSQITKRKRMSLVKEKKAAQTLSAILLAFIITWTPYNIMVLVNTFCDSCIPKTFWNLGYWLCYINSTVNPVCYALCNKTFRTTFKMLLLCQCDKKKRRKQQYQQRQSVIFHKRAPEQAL

## Cn1cc(-c2ccc(CN3C(=O)C(=O)c4ccccc43)cc2)cn1 [Compound 9a]
[1]; CRC in presence of ~EC20 ACh
  selectivity versus M3: good selectivity
[2]; CRC in presence of ~EC20 ACh
  selectivity versus M5: good selectivity
[3]; 10 μM compound
  Fold-shift of the ACh CRC at M5: approximately 5 fold
[3]; M1 fold-shift experiment, at 30 μM
  intrinsic allosteric agonism: ~30%

## Cn1cc(-c2ccc(CN3C(=O)C(=O)c4ccccc43)c(F)c2)cn1 [Compound 12a]
[4]
  increase in potency over VU0365137 (9a): three-fold increase
[5]
  activation of M2: minimal/no activation
[1]; up to 30 μM
  activation of M3: minimal/no activation
[6]
  activation of M4: minimal/no activation
[2]; up to 30 μM
  activation of M5: minimal/no activation
[3]; 30 μM compound
  Fold-shift of the ACh CRC at M5: approximately 3 fold
